Results taken from ChEMBL document CHEMBL1122524, “Cyclopentenyluridine and cyclopentenylcytidine analogues as inhibitors of uridine-cytidine kinase” (J Med Chem, 1984).
pKi: −log10 of the molar value.

What was measured:
[1] = target: T1, Uridine-cytidine kinase 1 (Mus musculus) (UniProt P52623); assay: Inhibition of uridine kinase from L1210 cells was evaluated by measuring the retention of phosphorylated product on DE81 filter papers at 100 uM; type: functional, cell-based
T1 sequence (whole entry): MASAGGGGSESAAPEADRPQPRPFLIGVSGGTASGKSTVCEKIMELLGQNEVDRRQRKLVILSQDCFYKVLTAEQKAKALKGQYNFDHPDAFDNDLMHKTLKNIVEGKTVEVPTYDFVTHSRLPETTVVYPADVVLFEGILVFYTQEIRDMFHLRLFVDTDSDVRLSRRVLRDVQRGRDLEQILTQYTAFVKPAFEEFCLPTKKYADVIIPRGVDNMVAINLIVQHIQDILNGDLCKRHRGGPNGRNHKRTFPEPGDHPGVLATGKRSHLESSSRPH

[2] = test system: L1210; assay: Compound was tested for its ability to inhibit L1210 cell growth after 72 hr at 1000 uM concentration; type: functional; details: Mus musculus, L1210, 72 h
In short: (§1)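 L1210 cells are grown as stationary suspension cultures in Fishers medium with 10% heat-inactivated horse serum. Drug exposure is continuous for 72 h. Cell number is counted with a Coulter counter. Percent inhibition is calculated against untreated control cultures.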

[3] = target: T1, Uridine-cytidine kinase 1 (Mus musculus); assay: Inhibition of uridine kinase from L1210 cells was evaluated by measuring the retention of phosphorylated product on DE81 filter papers at 1000 uM; type: functional, cell-based
[4] = test system: L1210; assay: Compound was tested for its ability to inhibit L1210 cell growth after 72 hr at 500 uM concentration; type: functional; details: Mus musculus, L1210, 72 h; in short: as §1
[5] = test system: L1210; assay: Compound was tested for its ability to inhibit L1210 cell growth after 72 hr at 100 uM concentration; type: functional; details: Mus musculus, L1210, 72 h; in short: as §1
[6] = target: T2, Uridine-cytidine kinase 1 (Mus musculus, UniProt P52623); assay: Binding affinity to uridine kinase from L1210. was determined from the dixon plot
T2 sequence (P52623 whole entry): T1 sequence (whole entry)
In short: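 Uridine kinase from L1210 cells. Uridine is used at 10, 40 and 200 μM, with inhibitor at 1, 0.5, 0.2 and 0.1 mM. Ki is taken from Dixon plots.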

[7] = test system: L1210; assay: Compound was tested for its ability to inhibit L1210 cell growth after 72 hr at 0.03 uM concentration; type: functional; details: Mus musculus, L1210, 72 h; in short: as §1

inhibition [1] | inhibition [3] | pKi [6] | Structure (SMILES) | inhibition at 1000 µM [2] | inhibition at 500 µM [4] | inhibition at 100 µM [5] | inhibition at 0.03 µM [7]
35% | 78% |  | O=c1ccn([C@@H]2C=C(CO)[C@@H](O)[C@H]2O)c(=O)[nH]1 | 36% | 12% | 2% | 
57% | 89% | 4.22 | Nc1ccn([C@@H]2C=C(CO)[C@@H](O)[C@H]2O)c(=O)n1 | 99% | 96% | 99% | 58%
